Results: ChEMBL document CHEMBL5724801, “EUbOPEN Chemogenomics Library - Multiplex” (2024)
Values joined by “and” are separate entries in the source; they are usually repeats but may differ in a detail not shown here. Equal entries are not always repeated.

Legend:
Format in all cases: toxicity, cell-based
Fibroblast = assay: Multiplex assay against human fibroblast
Outline: (§1)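 Cells stained live at seeding with Hoechst33342, BioTracker Green Microtubule Cytoskeleton Dye, MitoTracker Red and Annexin V Alexa Fluor 680 were imaged on a CQ1 microscope at 37°C and 5% CO2 after compound addition. Their classification by CellPathfinder machine-learning gating ran from Hoechst high-intensity objects versus normal cells, to healthy, pyknosed or fragmented nuclei among normal cells, to mitotic or apoptotic among pyknosed cells. Tubulin, mitochondrial-mass and membrane-permeability phenotypes are per cents of healthy-nucleus cells.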

HEK-293T = assay: Multiplex assay against HEK293T; settings: human; outline: as §1
U2OS = assay: Multiplex assay against U2OS; settings: human; outline: as §1
[1] = 12 h, 1 µM, compound concentration 1 uM
[2] = 12 h, 10 µM, compound concentration 10 uM
[3] = 24 h, 1 µM, compound concentration 1 uM
[4] = 24 h, 10 µM, compound concentration 10 uM
[5] = 48 h, 1 µM, compound concentration 1 uM
[6] = 48 h, 10 µM, compound concentration 10 uM

Structure (SMILES): Cn1cnc(-c2cnc(O[C@H]3CCN(C(=O)Cc4ccc(OC(F)(F)F)cc4)C[C@H]3F)c(C(N)=O)c2)c1
- Population Apoptotic (%) (Fibroblast; [1]): 14%
- Population Healthy Nuclei (%) (Fibroblast; [1]): 57.67% and 77.82%
- Population Hoechst High Intensity Objects (%) (Fibroblast; [1]): 0%
- Population Mitotic Cells (%) (Fibroblast; [1]): 86% and 87.5%
- Population Normal (%) (Fibroblast; [1]): 100%
- Population Pyknosed Nuclei (%) (Fibroblast; [1]): 26.46% and 13.39%
- Population Apoptotic (%) (Fibroblast; [2]): 14.93% and 26.53%
- Population Healthy Nuclei (%) (Fibroblast; [2]): 58.85% and 71.95%
- Population Hoechst High Intensity Objects (%) (Fibroblast; [2]): 0%
- Population Mitotic Cells (%) (Fibroblast; [2]): 85.07% and 73.47%
- Population Normal (%) (Fibroblast; [2]): 100%
- Population Pyknosed Nuclei (%) (Fibroblast; [2]): 29.65% and 22.17%
- Population Apoptotic (%) (Fibroblast; [3]): 8.89% and 19.35%
- Population Healthy Nuclei (%) (Fibroblast; [3]): 68.08% and 79.62%
- Population Hoechst High Intensity Objects (%) (Fibroblast; [3]): 0%
- Population Mitotic Cells (%) (Fibroblast; [3]): 91.11% and 80.65%
- Population Normal (%) (Fibroblast; [3]): 100%
- Population Pyknosed Nuclei (%) (Fibroblast; [3]): 21.13% and 11.7%
- Population Healthy Nuclei (%) (Fibroblast; [4]): 69.48% and 75.54%
- Population Hoechst High Intensity Objects (%) (Fibroblast; [4]): 0%
- Population Mitotic Cells (%) (Fibroblast; [4]): 93.62% and 75.76%
- Population Normal (%) (Fibroblast; [4]): 100%
- Population Pyknosed Nuclei (%) (Fibroblast; [4]): 18.88% and 11.87%
- Population Apoptotic (%) (Fibroblast; [5]): 25%
- Population Healthy Nuclei (%) (Fibroblast; [5]): 78.48% and 79.12%
- Population Hoechst High Intensity Objects (%) (Fibroblast; [5]): 0%
- Population Mitotic Cells (%) (Fibroblast; [5]): 75% and 83.33%
- Population Normal (%) (Fibroblast; [5]): 100%
- Population Pyknosed Nuclei (%) (Fibroblast; [5]): 8.44% and 6.59%
- Population Apoptotic (%) (Fibroblast; [6]): 33.33% and 57.14%
- Population Healthy Nuclei (%) (Fibroblast; [6]): 77.93% and 84.75%
- Population Hoechst High Intensity Objects (%) (Fibroblast; [6]): 0%
- Population Mitotic Cells (%) (Fibroblast; [6]): 66.67% and 42.86%
- Population Normal (%) (Fibroblast; [6]): 100%
- Population Pyknosed Nuclei (%) (Fibroblast; [6]): 3.1% and 4.96%
- Population Hoechst High Intensity Objects (%) (HEK-293T; [1]): 0.47% and 4.71%
- Population Mitotic Cells (%) (HEK-293T; [1]): 91.23% and 91.04%
- Population Normal (%) (HEK-293T; [1]): 99.53% and 95.29%
- Population Pyknosed Nuclei (%) (HEK-293T; [1]): 40.24% and 73.63%
- Total Cell Count (HEK-293T; [1]): 191
- Population Hoechst High Intensity Objects (%) (HEK-293T; [2]): 0.68% and 0.69%
- Population Mitotic Cells (%) (HEK-293T; [2]): 87.04% and 85.37%
- Population Normal (%) (HEK-293T; [2]): 99.32% and 99.31%
- Population Pyknosed Nuclei (%) (HEK-293T; [2]): 55.29% and 86.01%
- Total Cell Count (HEK-293T; [2]): 144
- Population Healthy Nuclei (%) (HEK-293T; [3]): 76.21% and 29.41%
- Population Hoechst High Intensity Objects (%) (HEK-293T; [3]): 0.45% and 3.61%
- Population Mitotic Cells (%) (HEK-293T; [3]): 88.44% and 91.13%
- Population Normal (%) (HEK-293T; [3]): 99.55% and 96.39%
- Population Pyknosed Nuclei (%) (HEK-293T; [3]): 22.27% and 66.31%
- Population Hoechst High Intensity Objects (%) (HEK-293T; [4]): 0.8% and 0%
- Population Mitotic Cells (%) (HEK-293T; [4]): 68.57% and 83.33%
- Population Normal (%) (HEK-293T; [4]): 99.2% and 100%
- Population Pyknosed Nuclei (%) (HEK-293T; [4]): 37.84% and 76.43%
- Total Cell Count (HEK-293T; [4]): 373 and 157
- Population Healthy Nuclei (%) (HEK-293T; [5]): 86.49% and 68.91%
- Population Hoechst High Intensity Objects (%) (HEK-293T; [5]): 0% and 0.42%
- Population Mitotic Cells (%) (HEK-293T; [5]): 89.54% and 83.58%
- Population Normal (%) (HEK-293T; [5]): 100% and 99.58%
- Population Pyknosed Nuclei (%) (HEK-293T; [5]): 10.34% and 28.15%
- Population Healthy Nuclei (%) (HEK-293T; [6]): 80.81% and 60.93%
- Population Hoechst High Intensity Objects (%) (HEK-293T; [6]): 0% and 2.27%
- Population Mitotic Cells (%) (HEK-293T; [6]): 82.61% and 79.27%
- Population Normal (%) (HEK-293T; [6]): 100% and 97.73%
- Population Pyknosed Nuclei (%) (HEK-293T; [6]): 16.11% and 38.14%
- Population Apoptotic (%) (U2OS; [1]): 46.88% and 25%
- Population Healthy Nuclei (%) (U2OS; [1]): 91.05% and 84.18%
- Population Hoechst High Intensity Objects (%) (U2OS; [1]): 0%
- Population Mitotic Cells (%) (U2OS; [1]): 53.12% and 75%
- Population Normal (%) (U2OS; [1]): 100%
- Population Pyknosed Nuclei (%) (U2OS; [1]): 8.42% and 13.56%
- Population Apoptotic (%) (U2OS; [2]): 38.46% and 23.33%
- Population Healthy Nuclei (%) (U2OS; [2]): 82.47% and 74.67%
- Population Hoechst High Intensity Objects (%) (U2OS; [2]): 0.26% and 0%
- Population Mitotic Cells (%) (U2OS; [2]): 61.54% and 76.67%
- Population Normal (%) (U2OS; [2]): 99.74% and 100%
- Population Pyknosed Nuclei (%) (U2OS; [2]): 16.75% and 20%
- Population Apoptotic (%) (U2OS; [3]): 37.74% and 45.16%
- Population Healthy Nuclei (%) (U2OS; [3]): 89.71% and 85.37%
- Population Hoechst High Intensity Objects (%) (U2OS; [3]): 0.17% and 0%
- Population Mitotic Cells (%) (U2OS; [3]): 62.26% and 54.84%
- Population Normal (%) (U2OS; [3]): 99.83% and 100%
- Population Pyknosed Nuclei (%) (U2OS; [3]): 9.09% and 12.6%
- Population Apoptotic (%) (U2OS; [4]): 46.15% and 28.21%
- Population Healthy Nuclei (%) (U2OS; [4]): 86.69% and 75.26%
- Population Hoechst High Intensity Objects (%) (U2OS; [4]): 0% and 0.51%
- Population Mitotic Cells (%) (U2OS; [4]): 53.85% and 71.79%
- Population Normal (%) (U2OS; [4]): 100% and 99.49%
- Population Pyknosed Nuclei (%) (U2OS; [4]): 12.36% and 20.1%
- Population Apoptotic (%) (U2OS; [5]): 32.56% and 44.19%
- Population Healthy Nuclei (%) (U2OS; [5]): 89.01% and 86.44%
- Population Hoechst High Intensity Objects (%) (U2OS; [5]): 0% and 0.24%
- Population Mitotic Cells (%) (U2OS; [5]): 67.44% and 55.81%
- Population Normal (%) (U2OS; [5]): 100% and 99.76%
- Population Pyknosed Nuclei (%) (U2OS; [5]): 7.88% and 10.41%
- Population Apoptotic (%) (U2OS; [6]): 53.41% and 48.57%
- Population Healthy Nuclei (%) (U2OS; [6]): 86.7% and 85.71%
- Population Hoechst High Intensity Objects (%) (U2OS; [6]): 0%
- Population Mitotic Cells (%) (U2OS; [6]): 46.59% and 51.43%
- Population Normal (%) (U2OS; [6]): 100%
- Population Pyknosed Nuclei (%) (U2OS; [6]): 9.51% and 11.63%
